Assay results reported in ChEMBL document CHEMBL1649560, “Beta-lactamase-mediated beta-lactam resistance in Campylobacter species: prevalence of Cj0299 (bla OXA-61) and evidence for a novel beta-Lactamase in C. jejuni” (2009).
Values after ≈ are worked out from the molar mass of the structure shown.

Assays:
Type in all cases: functional
[1] = test system: Campylobacter coli; test: Antibacterial activity against bla gene-positive and nitrocefin reaction-positive beta-lactamase harboring Campylobacter coli isolate P321 by NCCLS agar doubling dilution method in presence of Tazobactam
How it was run: (§1)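 MICs of β-lactams by agar doubling dilution following the NCCLS (CLSI) Campylobacter Working Group procedure, with C. jejuni NCTC 11168 and C. coli NCTC 11366 as controls. Isolates were from UK poultry flocks. β-Lactamase status was set by Cj0299 PCR (281-bp amplimer) and by a nitrocefin colour change of sonicated lysate within 5 min, or within 30 min on repeat.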

[2] = test system: Campylobacter coli; test: Antibacterial activity against bla-positive and beta-lactamase-weakly positive Campylobacter coli isolate P1627 by NCCLS agar doubling dilution method in presence of Tazobactam
How it was run: (§2)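 MICs by agar doubling dilution per the NCCLS (now CLSI) Campylobacter Working Group method. Isolates came from UK chicken flocks (feces, ceca or farm environment), 2000–2006. C. jejuni NCTC 11168 and C. coli NCTC 11366 served as control strains. The ampicillin resistance cutoff was 8 μg/ml; BSAC/CLSI Enterobacteriaceae guidelines were used for other agents.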

[3] = test system: Campylobacter jejuni; test: Antibacterial activity against bla gene-negative and nitrocefin reaction-positive beta-lactamase harboring Campylobacter jejuni isolate P843 by NCCLS agar doubling dilution method in presence of Tazobactam; how it was run: as §1
[4] = test system: Campylobacter jejuni; test: Antibacterial activity against bla gene-positive and nitrocefin reaction-positive beta-lactamase harboring Campylobacter jejuni isolate P790 by NCCLS agar doubling dilution method in presence of Tazobactam; how it was run: as §2
[5] = test system: Campylobacter jejuni; test: Antibacterial activity against bla gene-positive and nitrocefin reaction-positive beta-lactamase harboring Campylobacter jejuni isolate P1730 by NCCLS agar doubling dilution method in presence of Tazobactam; how it was run: as §2
[6] = test system: Campylobacter jejuni; test: Antibacterial activity against bla gene-positive and nitrocefin reaction-positive beta-lactamase harboring Campylobacter jejuni isolate P316 by NCCLS agar doubling dilution method in presence of Tazobactam; how it was run: as §2
[7] = test system: Campylobacter jejuni; test: Antibacterial activity against bla gene-positive and nitrocefin reaction-positive beta-lactamase harboring Campylobacter jejuni isolate P338 by NCCLS agar doubling dilution method in presence of Tazobactam; how it was run: as §2
[8] = test system: Campylobacter jejuni; test: Antibacterial activity against bla gene-negative and nitrocefin reaction-positive beta-lactamase harboring Campylobacter jejuni isolate P854 by NCCLS agar doubling dilution method in presence of Tazobactam; how it was run: as §1
[9] = test system: Campylobacter jejuni; test: Antibacterial activity against bla gene-positive and nitrocefin reaction-positive beta-lactamase harboring Campylobacter jejuni isolate P1093 by NCCLS agar doubling dilution method in presence of Tazobactam; how it was run: as §1
[10] = test system: Campylobacter coli; test: Antibacterial activity against Campylobacter coli by NCCLS agar doubling dilution method in presence of Tazobactam; how it was run: as §1
[11] = test system: Campylobacter coli; test: Antibacterial activity against bla gene-positive and nitrocefin reaction-positive beta-lactamase harboring Campylobacter coli isolate P1826 by NCCLS agar doubling dilution method in presence of Tazobactam; how it was run: as §1
[12] = test system: Campylobacter coli; test: Antibacterial activity against Campylobacter coli by NCCLS agar doubling dilution method
How it was run: (§3)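 MICs by agar doubling dilution following the NCCLS (CLSI) Campylobacter Working Group procedure, applied to ampicillin- and amoxicillin-resistant isolates from UK chicken flocks (2000–2006). C. jejuni NCTC 11168 and C. coli NCTC 11366 served as control strains. Resistance was called at an ampicillin cutoff of 8 μg/ml. Other agents were judged against Enterobacteriaceae guidelines (BSAC, CLSI).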

[13] = test system: Campylobacter jejuni; test: Antibacterial activity against Campylobacter jejuni by NCCLS agar doubling dilution method in presence of Tazobactam; how it was run: as §1
[14] = test system: Campylobacter jejuni; test: Antibacterial activity against bla gene-positive and nitrocefin reaction-positive beta-lactamase harboring Campylobacter jejuni isolate P286 by NCCLS agar doubling dilution method in presence of Tazobactam; how it was run: as §2
[15] = test system: Campylobacter jejuni; test: Antibacterial activity against bla gene-positive and nitrocefin reaction-negative beta-lactamase harboring Campylobacter jejuni isolate P1699 by NCCLS agar doubling dilution method in presence of Tazobactam; how it was run: as §1
[16] = test system: Campylobacter jejuni; test: Antibacterial activity against bla gene-negative and nitrocefin reaction-negative beta-lactamase harboring Campylobacter jejuni isolate P850 by NCCLS agar doubling dilution method in presence of Tazobactam; how it was run: as §1
[17] = test system: Campylobacter jejuni; test: Antibacterial activity against bla gene-positive and nitrocefin reaction-positive beta-lactamase harboring Campylobacter jejuni isolate P1618 by NCCLS agar doubling dilution method in presence of Tazobactam; how it was run: as §1
[18] = test system: Campylobacter jejuni; test: Antibacterial activity against bla gene-positive and nitrocefin reaction-positive beta-lactamase harboring Campylobacter jejuni isolate P1650 by NCCLS agar doubling dilution method in presence of Tazobactam; how it was run: as §2
[19] = test system: Campylobacter jejuni; test: Antibacterial activity against bla gene-positive and nitrocefin reaction-negative beta-lactamase harboring Campylobacter jejuni isolate P1698 by NCCLS agar doubling dilution method in presence of Tazobactam; how it was run: as §1
[20] = test system: Campylobacter jejuni; test: Antibacterial activity against Campylobacter jejuni isolate P270 harboring blaOXA-61::cat gene by NCCLS agar doubling dilution method in presence of Tazobactam
[21] = test system: Campylobacter jejuni; test: Antibacterial activity against Campylobacter jejuni isolate P1093 harboring blaOXA-61::cat gene by NCCLS agar doubling dilution method in presence of Tazobactam
How it was run: (§4)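 Agar doubling dilution MICs (NCCLS/CLSI Campylobacter Working Group method) against Cj0299-inactivated mutants. Mutants were made by transforming the C. jejuni isolate with pCI and selecting on Mueller-Hinton agar with 10 μg/ml chloramphenicol for 3–5 days. Chromosomal insertion was confirmed by PCR with Cj0299 and cat primers.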

[22] = test system: Campylobacter jejuni; test: Antibacterial activity against bla gene-negative and nitrocefin reaction-negative beta-lactamase harboring Campylobacter jejuni isolate P1962 by NCCLS agar doubling dilution method in presence of Tazobactam; how it was run: as §1
[23] = test system: Campylobacter jejuni; test: Antibacterial activity against bla gene-negative and nitrocefin reaction-negative beta-lactamase harboring Campylobacter jejuni isolate P835 by NCCLS agar doubling dilution method in presence of Tazobactam; how it was run: as §1
[24] = test system: Campylobacter jejuni; test: Antibacterial activity against bla gene-positive and nitrocefin reaction-positive beta-lactamase harboring Campylobacter jejuni isolate P285 by NCCLS agar doubling dilution method in presence of Tazobactam; how it was run: as §2
[25] = test system: Campylobacter jejuni; test: Antibacterial activity against Campylobacter jejuni by NCCLS agar doubling dilution method; how it was run: as §3
[26] = test system: Campylobacter jejuni; test: Antibacterial activity against bla gene-positive and nitrocefin reaction-negative beta-lactamase harboring Campylobacter jejuni isolate NCTC 11168 by NCCLS agar doubling dilution method in presence of Tazobactam; how it was run: as §1
[27] = test system: Campylobacter jejuni; test: Antibacterial activity against Campylobacter jejuni isolate P338 harboring blaOXA-61::cat gene by NCCLS agar doubling dilution method in presence of Tazobactam; how it was run: as §4

Molecule `C[C@]1(Cn2ccnn2)[C@H](C(=O)O)N2C(=O)C[C@H]2S1(=O)=O` [TAZOBACTAM] has an MIC [1] greater than 16 mg/L, an MIC [2] of 16 mg/L and an MIC [3] greater than 16 mg/L. The MIC [4] was greater than 16 mg/L, the MIC [5] was 16 mg/L and the MIC [6] was greater than 16 mg/L. It also gave an MIC [7] greater than 16 mg/L, an MIC [8] greater than 8 mg/L and an MIC [9] of 256 mg/L. The MIC50 [10] was 16 mg/L, the MIC90 [10] was 32 mg/L and the MIC [11] was 16 mg/L. For the same molecule, the MIC [12] was 16 mg/L (≈ 53.3 µM), the MIC50 [12] was 16 mg/L (≈ 53.3 µM) and the MIC90 [12] was 32 mg/L (≈ 107 µM). The MIC50 [13] was 16 mg/L, the MIC90 [13] was 32 mg/L and the MIC (range minimum) [13] was 1 mg/L. The MIC [14] was greater than 16 mg/L, the MIC [15] was less than 8 mg/L and the MIC [16] was greater than 8 mg/L. It also gave an MIC [17] of 32 mg/L, an MIC [18] of 32 mg/L and an MIC [19] of 16 mg/L. It also gave an MIC [20] of 4 mg/L, an MIC [21] of 32 mg/L and an MIC [22] greater than 16 mg/L. The MIC [23] was greater than 16 mg/L, the MIC [24] was greater than 16 mg/L and the MIC50 [25] was 16 mg/L (≈ 53.3 µM). The MIC90 [25] was 32 mg/L (≈ 107 µM), the MIC [26] was 16 mg/L and the MIC [27] was 8 mg/L.
